Measurements: ChEMBL document CHEMBL4020725, “Design and synthesis of novel xanthine derivatives as potent and selective A2B adenosine receptor antagonists for the treatment of chronic inflammatory airway diseases” (Eur J Med Chem, 2017)
Converted amounts (≈) assume the structure as drawn. The source made the active and inactive calls. The calls are words filed in the database; no cut-off is given here.

Key:
[1] = Cmax in C57BL/6J mouse at 10 mg/kg, po; type: ADME, organism-based; design: dose 10 mg/kg, route oral; settings: in vivo
Method in brief: (§1)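 Oral dosing at 10 mg/Kg in C57BL/6J mice. Vehicle is DMAC (10%), CrEL (10%), PEG300 (10%) in water, pH ~9, or, for one compound, DMSO (10%), CrEL (10%), PEG300 (10%) in water, pH ~7.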

[2] = target: T1, Adenosine receptor A3 (Homo sapiens) (UniProt P0DMS8); assay: Displacement of [3H]-HEMADO from human adenosine A3 receptor expressed in HEK293 cell membranes at 1 uM after 90 mins relative to control
T1 sequence (whole entry): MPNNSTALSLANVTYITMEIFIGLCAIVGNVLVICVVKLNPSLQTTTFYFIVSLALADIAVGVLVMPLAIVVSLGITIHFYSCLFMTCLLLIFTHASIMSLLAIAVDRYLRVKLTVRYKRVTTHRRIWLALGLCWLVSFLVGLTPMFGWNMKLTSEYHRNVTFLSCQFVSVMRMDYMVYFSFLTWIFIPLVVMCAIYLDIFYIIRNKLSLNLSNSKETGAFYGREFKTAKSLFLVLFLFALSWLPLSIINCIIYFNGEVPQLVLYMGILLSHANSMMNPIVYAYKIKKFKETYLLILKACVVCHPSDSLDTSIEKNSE
Method in brief: (§2)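 Membranes from HEK-293 cells stably transfected with human A1, A2A or A3 receptor, pretreated with 1 U/ml ADA. Membranes are incubated 90 min at room temperature with gentle agitation. Tracer and buffer per receptor: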

[3] = system: Liver; assay: Metabolic stability in rat liver microsomes; type: ADME, microsome
[4] = Aqueous solubility of the compound at pH 7.4; type: physicochemical
Method in brief: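 Aqueous solubility measured at pH 7.4.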

[5] = Half life in C57BL/6J mouse at 10 mg/kg, po; type: ADME, organism-based; settings: in vivo; method in brief: as §1
[6] = target: T2, Adenosine receptor A2b (Homo sapiens, UniProt P29275); assay: Antagonist activity at human adenosine A2B receptor expressed in mouse NIH/3T3 cells assessed as inhibition of NECA-induced IL-6 release incubated for 15 mins followed by agonist treatment for 15 mins by HTRF assay; type: cell-based
T2 sequence (P29275 whole entry): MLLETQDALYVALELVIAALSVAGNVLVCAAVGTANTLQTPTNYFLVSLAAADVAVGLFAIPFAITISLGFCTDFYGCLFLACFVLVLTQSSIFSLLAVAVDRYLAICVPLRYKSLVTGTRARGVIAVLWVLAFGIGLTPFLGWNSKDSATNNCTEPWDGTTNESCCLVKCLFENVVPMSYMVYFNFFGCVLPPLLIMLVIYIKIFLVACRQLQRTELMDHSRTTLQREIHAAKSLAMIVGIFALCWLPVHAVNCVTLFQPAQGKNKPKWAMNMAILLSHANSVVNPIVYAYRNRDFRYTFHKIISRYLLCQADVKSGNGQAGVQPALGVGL

[7] = AUC (0 to t) in C57BL/6J mouse at 10 mg/kg, po; type: ADME, organism-based; settings: in vivo; method in brief: as §1
[8] = system: P-gp; assay: Substrate activity at P-gp (unknown origin) assessed as ratio of permeability from basolateral to apical side over apical to basolateral side; type: ADME; settings: human, not told
[9] = system: Liver; assay: Metabolic stability in mouse liver microsomes; type: ADME, microsome
[10] = target: T3, Adenosine receptor A1 (Homo sapiens) (UniProt P30542); assay: Displacement of [3H]-DPCPX from human adenosine A1 receptor expressed in HEK293 cell membranes at 0.1 uM after 90 mins relative to control; method in brief: as §2
T3 sequence (whole entry): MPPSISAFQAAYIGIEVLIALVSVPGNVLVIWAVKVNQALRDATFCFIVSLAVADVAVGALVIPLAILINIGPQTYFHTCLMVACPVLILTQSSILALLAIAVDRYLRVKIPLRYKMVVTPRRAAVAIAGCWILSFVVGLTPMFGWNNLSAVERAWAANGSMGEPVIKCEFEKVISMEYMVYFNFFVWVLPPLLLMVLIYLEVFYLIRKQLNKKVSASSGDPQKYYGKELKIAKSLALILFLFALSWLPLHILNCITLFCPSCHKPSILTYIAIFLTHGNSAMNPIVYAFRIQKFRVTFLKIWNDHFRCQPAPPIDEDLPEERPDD

[11] = system: Liver; assay: Metabolic stability in human liver microsomes; type: ADME, microsome
[12] = Oral bioavailability in C57BL/6J mouse at 10 mg/kg; type: ADME, organism-based; settings: in vivo; method in brief: as §1
[13] = target: T2, Adenosine receptor A2b; assay: Antagonist activity at human adenosine A2B receptor expressed in HEK293 cells assessed as inhibition of NECA-induced increase in cAMP accumulation incubated for 15 mins followed by agonist treatment for 15 mins by HTRF assay; type: functional, cell-based
Method in brief: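 HEK-293 cells overexpressing human A2B, 24 h cultures, are pretreated with 1 U/mL ADA for 90 min at 37°C. Cells are harvested and preincubated with increasing compound concentrations for 15 min at room temperature in DMEM with ADA.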

[14] = target: T2, Adenosine receptor A2b; assay: Displacement of [3H]-MRS-1754 from human adenosine A2B receptor expressed in HEK293 cell membranes after 90 mins; settings: read-out: Ki
Method in brief: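 Membranes from HEK-293 cells stably expressing human A2B, ADA-treated, incubated with 1.6 nM [3H]-MRS-1754 in 50 mM Tris pH 6.5, 5 mM MgCl2, 1 mM EDTA, 1 U/ml ADA. Incubation 90 min at room temperature. Filtration; nonspecific binding with 100 µM NECA. Eight compound concentrations, each in triplicate; Ki derived by fitting.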

[15] = target: Adenosine receptor A2a (Homo sapiens) (UniProt P29274); assay: Displacement of [3H]-ZM241385 from human adenosine A2A receptor expressed in HEK293 cell membranes at 0.1 uM after 90 mins relative to control; method in brief: as §2
[16] = Inhibition of CYP450 (unknown origin); type: ADME, Homo sapiens
[17] = target: Voltage-gated inwardly rectifying potassium channel KCNH2 (Homo sapiens, UniProt Q12809); assay: Inhibition of human ERG
[18] = system: Mus musculus; assay: Antiinflammatory activity in […] allergic asthma mouse model assessed as inhibition of airway hyper-responsiveness at 3 mg/kg administered ip bid; type: functional, organism-based
[19] = system: HepG2; assay: Cytotoxicity against human HepG2 cells; type: cell-based
[20] = system: Mus musculus; assay: Antiinflammatory activity in ovalbumin-induced allergic asthma mouse model assessed as reduction in total cell count in bronchoalveolar lavage fluid at 3 mg/kg administered ip bid; type: functional, organism-based
[21] = system: MDCK; assay: Cytotoxicity against MDCK cells; type: cell-based; settings: Canis lupus familiaris

Sequence of Adenosine receptor A2a (Homo sapiens) (P29274 whole entry): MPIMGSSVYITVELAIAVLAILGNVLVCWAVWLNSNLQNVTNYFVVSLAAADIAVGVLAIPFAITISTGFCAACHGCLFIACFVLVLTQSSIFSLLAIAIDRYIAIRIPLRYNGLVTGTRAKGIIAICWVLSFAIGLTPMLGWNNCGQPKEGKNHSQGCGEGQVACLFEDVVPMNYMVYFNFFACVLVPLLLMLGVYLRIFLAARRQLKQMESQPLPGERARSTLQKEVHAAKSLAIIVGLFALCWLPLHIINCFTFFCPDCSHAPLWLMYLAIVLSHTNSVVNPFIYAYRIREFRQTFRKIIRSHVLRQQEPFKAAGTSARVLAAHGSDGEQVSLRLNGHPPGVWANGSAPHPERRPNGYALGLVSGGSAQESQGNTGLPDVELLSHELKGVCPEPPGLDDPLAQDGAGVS
Sequence of Voltage-gated inwardly rectifying potassium channel KCNH2 (Q12809 whole entry): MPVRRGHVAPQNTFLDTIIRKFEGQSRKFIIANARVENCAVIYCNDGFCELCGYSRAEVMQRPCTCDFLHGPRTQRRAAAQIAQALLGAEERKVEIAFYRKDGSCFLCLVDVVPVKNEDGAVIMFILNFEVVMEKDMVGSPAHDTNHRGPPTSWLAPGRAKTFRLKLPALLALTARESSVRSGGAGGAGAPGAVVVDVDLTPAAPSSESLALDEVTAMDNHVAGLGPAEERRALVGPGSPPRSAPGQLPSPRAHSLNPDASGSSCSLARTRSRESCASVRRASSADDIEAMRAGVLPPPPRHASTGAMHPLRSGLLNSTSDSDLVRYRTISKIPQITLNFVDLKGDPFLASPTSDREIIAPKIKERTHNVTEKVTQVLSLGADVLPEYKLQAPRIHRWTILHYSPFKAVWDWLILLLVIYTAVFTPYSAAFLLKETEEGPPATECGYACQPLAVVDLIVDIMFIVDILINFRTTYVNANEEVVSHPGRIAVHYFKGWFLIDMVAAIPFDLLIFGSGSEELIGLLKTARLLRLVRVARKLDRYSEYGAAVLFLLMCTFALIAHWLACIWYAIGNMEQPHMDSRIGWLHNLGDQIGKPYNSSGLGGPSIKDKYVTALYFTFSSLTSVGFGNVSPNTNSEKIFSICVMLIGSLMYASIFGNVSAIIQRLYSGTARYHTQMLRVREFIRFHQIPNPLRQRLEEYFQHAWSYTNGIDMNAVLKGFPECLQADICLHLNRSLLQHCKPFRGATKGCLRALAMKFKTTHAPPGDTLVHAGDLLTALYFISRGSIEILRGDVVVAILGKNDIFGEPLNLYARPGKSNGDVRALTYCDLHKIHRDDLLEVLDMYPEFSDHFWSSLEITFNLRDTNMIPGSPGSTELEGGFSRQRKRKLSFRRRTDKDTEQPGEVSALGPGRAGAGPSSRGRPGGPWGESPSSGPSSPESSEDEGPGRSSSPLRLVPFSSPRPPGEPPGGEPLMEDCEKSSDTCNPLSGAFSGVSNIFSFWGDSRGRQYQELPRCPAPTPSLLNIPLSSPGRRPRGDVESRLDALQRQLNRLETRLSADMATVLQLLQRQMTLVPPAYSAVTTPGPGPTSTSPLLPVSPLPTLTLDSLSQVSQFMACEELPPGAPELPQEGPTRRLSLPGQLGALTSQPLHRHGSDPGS

Row | SMILES | inhibition [2] [%] | inhibition [10] [%] | Ki [14] [nM] | inhibition [15] [%] | other results
1 | CCCn1c(=O)c2[nH]c(-c3cnn(CC#Cc4cccc(C(=O)O)c4)c3)nc2n(CCC)c1=O | 0 | 20 | 5.3 | 32 | Cmax [1]: 1.9 µM; Stability [3]: Stable; solubility [4]: 529 µM (≈ 244 µg/mL); half-life [5]: 1.8 h; IC50 [6]: 2000 nM; AUC(0-t) [7]: 2.2 µM·h; efflux ratio [8]: 12; Stability [9]: Stable; Stability [11]: Stable; bioavailability [12]: 10%; Ki [13]: 1.8 nM
2 | CCCn1c(=O)c2[nH]c(-c3cnn(CC#Cc4cccc(OC(F)(F)F)c4)c3)nc2n(CC)c1=O | 0 | 17 | 13 | 37 | Cmax [1]: 13 µM; Stability [3]: Stable; IC50 [16]: > 10000 nM; solubility [4]: 21 µM (≈ 10.2 µg/mL); IC50 [17]: > 25000 nM; half-life [5]: 6.1 h; IC50 [6]: 107 nM; AUC(0-t) [7]: 60 µM·h; inhibition [18]: Active; Stability [9]: Stable; IC50 [19]: > 100000 nM; Stability [11]: Stable; Activity [20]: Active; bioavailability [12]: 76%; Ki [13]: 8 nM; IC50 [21]: > 100000 nM
3 | CCCn1c(=O)c2[nH]c(-c3cnn(CC#Cc4ccccc4C(=O)OC)c3)nc2n(CCC)c1=O | 43 | 37 | 12 | 41 | –
4 | CCCn1c(=O)c2[nH]c(-c3cnn(CC#CCN4CCCCC4)c3)nc2n(CCC)c1=O | 73 | 64 | 140 | 74 | –
5 | CCCn1c(=O)c2[nH]c(-c3cnn(CC#Cc4cccc(C#N)c4)c3)nc2n(CCC)c1=O | 0 | 52 | 3.7 | 84 | –
6 | CCCn1c(=O)c2[nH]c(-c3cnn(CC#Cc4ccccc4C(F)(F)F)c3)nc2n(CCC)c1=O | 25 | 52 | 29 | 29 | –
7 | CCCn1c(=O)[nH]c2nc(-c3cnn(CC#Cc4ccc(F)cc4)c3)[nH]c2c1=O | 0 | 77 | 1.6 | 55 | –
8 | CCCn1c(=O)c2[nH]c(-c3cnn(CC#Cc4ccc(C(=O)OCC)cc4)c3)nc2n(CCC)c1=O | 27 | 80 | 3.5 | 19 | –
9 | CCCn1c(=O)c2[nH]c(-c3cnn(CC#Cc4ccc(F)cc4)c3)nc2n(CCC)c1=O | 19 | 105 | 5.9 | 66 | –
10 | CCCn1c(=O)[nH]c2nc(-c3cnn(CC#Cc4ccc(C(F)(F)F)cc4)c3)[nH]c2c1=O | 15 | 89 | 1.3 | 39 | –
11 | CCCn1c(=O)c2[nH]c(-c3cnn(CC#Cc4cccc(OC(F)(F)F)c4)c3)nc2n(CCC)c1=O | 6 | 39 | 3.6 | 27 | Cmax [1]: 6.6 µM; Stability [3]: Stable; solubility [4]: < 6 µM; half-life [5]: 5 h; IC50 [6]: 90 nM; AUC(0-t) [7]: 67 µM·h; Stability [9]: Stable; Stability [11]: Stable; bioavailability [12]: 42%; Ki [13]: 8.8 nM
12 | CCCn1c(=O)c2[nH]c(-c3cnn(CC#CCN4CCCC4)c3)nc2n(CCC)c1=O | 59 | 66 | 120 | 67 | –
13 | CCCn1c(=O)c2[nH]c(-c3cnn(CC#Cc4ccc(OC(F)(F)F)cc4)c3)nc2n(CCC)c1=O | 37 | 92 | 5.5 | 51 | –
14 | CCCn1c(=O)c2[nH]c(-c3cnn(CC#CCN4CCOCC4)c3)nc2n(CCC)c1=O | 51 | 28 | 330 | 39 | –
15 | CCCn1c(=O)c2[nH]c(-c3cnn(CC#Cc4cccc(F)c4)c3)nc2n(CC)c1=O | 23 | 73 | 7.4 | 58 | –
